Tests used:
West Nile virus [1] = assay: Antiviral activity against West Nile virus infected in CyPA-deficient human Huh7.5 cells assessed as decrease in viral replication at 4 uM after 24 hrs by luciferase reporter gene assay; format: functional; settings: Huh-7, 24 h
In short: (§1)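 Huh-7.5 shRNA lines (CyPA knockdown sh-A and control sh-Fluc; puromycin 1 μg/ml) seeded at 2 × 10⁴/well and infected 24 h later with WNV VLP at 1 FFU/cell. Cs (0, 4 or 8 μM) or 1% ethanol added at once. Luciferase read at 24 h p.i. and expressed as % of ethanol-treated sh-Fluc. Mean ± SD of three independent experiments.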

West Nile virus [2] = assay: Antiviral activity against West Nile virus infected in CyPA-deficient human Huh7.5 cells assessed as decrease in viral replication at 8 uM after 24 hrs by luciferase reporter gene assay; format: functional; settings: Huh-7, 24 h; in short: as §1
West Nile virus [3] = assay: Antiviral activity against West Nile virus infected in human Huh7.5 cells assessed as decrease in viral replication at 8 uM after 24 hrs by luciferase reporter gene assay; format: functional; settings: Huh-7, 24 h; in short: as §1
West Nile virus [4] = assay: Antiviral activity against West Nile virus infected in african green monkey Vero cells assessed as decrease in viral RNA synthesis after 24 hrs by luciferase reporter gene assay; format: functional, organism-based
In short: (§2)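 Stable Rluc-Neo-Rep replicon-bearing Vero cells (DENV-1 or WNV; kept in DMEM/10% FBS with 1 mg/ml G418, 37°C, 5% CO₂) treated with Cs at ≤8 μM. Read-out is replicon Renilla luciferase, and 50% effective concentration is taken from the dose response.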

dengue virus type 1 [5] = assay: Antiviral activity against Dengue virus 1 infected in african green monkey Vero cells assessed as decrease in viral RNA synthesis after 24 hrs by luciferase reporter gene assay; format: functional, organism-based; in short: as §2
West Nile virus [6] = assay: Antiviral activity against West Nile virus infected in human Huh7.5 cells assessed as decrease in viral RNA synthesis at 8 uM after => 20 hrs by luciferase reporter gene assay; format: functional; settings: Huh-7, 20 h
In short: (§3)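 Rluc2A-Rep replicon RNA (10 μg; WNV or DENV-1) electroporated into Huh-7.5 cells, seeded at 4 × 10⁵/well, then treated at once with 8 μM Cs or 1% ethanol. Cells washed with cold PBS and lysed at time points, and lysates frozen at −80°C. Luciferase read on 20 μl lysate. Early signal (1–10 h p.t.) reflects translation and later signal (>10 h) reflects RNA replication.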

dengue virus type 1 [7] = assay: Antiviral activity against Dengue virus 1 infected in human Huh7.5 cells assessed as decrease in viral RNA synthesis at 8 uM after => 20 hrs by luciferase reporter gene assay; format: functional; settings: Huh-7, 20 h; in short: as §3
Yellow fever virus = assay: microbe, parasite or virus in culture; format: functional; settings: Huh-7, 20 h

**Q.** How did the inhibition at 4 µM (West Nile virus [1]) turn out when `C/C=C/C[C@@H](C)[C@@H](O)[C@H]1C(=O)N[C@@H](CC)C(=O)N(C)CC(=O)N(C)[C@@H](CC(C)C)C(=O)N[C@@H](C(C)C)C(=O)N(C)[C@@H](CC(C)C)C(=O)N[C@@H](C)C(=O)N[C@H](C)C(=O)N(C)[C@@H](CC(C)C)C(=O)N(C)[C@@H](CC(C)C)C(=O)N(C)[C@@H](C(C)C)C(=O)N1C` [CYCLOSPORINE] was run?
**A.** 10%

**Q.** What about the inhibition at 8 µM (West Nile virus [2]) of the same compound?
**A.** 2%

**Q.** What about the inhibition at 8 µM (West Nile virus [3]) of the same compound?
**A.** 4%

**Q.** And the IC50 (West Nile virus [4])?
**A.** 8 µM

**Q.** And the IC50 (dengue virus type 1 [5])?
**A.** ≤ 0.5 µM

**Q.** What about the inhibition at 8 µM (West Nile virus [6]) of the same compound?
**A.** ≥ 70%

**Q.** And the inhibition at 8 µM (dengue virus type 1 [7])?
**A.** ≥ 70%

**Q.** And the inhibition at 8 µM (Yellow fever virus)?
**A.** ≥ 70%

Reference: ChEMBL document CHEMBL1649528 (Antimicrob Agents Chemother, 2009)
